# Compound activity deposited in PubChem by several laboratories.
# A1 inh: inhibitors of the anti-apoptotic protein A1, read as caspase activation | MEF A1-2A-BIM cells, Caspase-Glo 3/7 luminescence, 3 h; percent of clofoctol response, vehicle zero | caspase activation, % (concentration not given with the values) | 330,000 tested, 0.066% active;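 active means over half of replicate activation scores above 10%, or exactly half above 10 with the replicate mean above 10; inconclusive means replicate mean below 10 yet half the replicates above 10; inactive means over half of replicates below 10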
# KLF5 inh: suppresses KLF5 promoter-driven expression; DLD-1 KLF5 promoter-luciferase reporter, luminescence; inhibition, % at 5 µM; 290,000 tested, 0.23% active; AID 1700;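 active means inhibition above a per-plate limit of that plate's mean compound inhibition plus 3 SD, cut at about 60% in these data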;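 further: 0% = DMSO wells and 100% = LY294002 at 200 µM; higher means less KLF5 promoter-driven luciferase light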
# Beta cell apopt: blocks beta cell apoptosis; 300,000 tested, 0.8% active; AID 435005; INS-1E cytokine-induced death, ATP luminescence, 48 h; percent of positive-control rescue, neutral wells zero; protection from apoptosis, % (no concentration beside the values);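 active means Every replicate reaches about 75%, or at least half do and their mean reaches it too, limit read from the data; inconclusive means At least half of replicates reach the limit but their mean does not; inactive means Under half of replicates reach the limit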;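 further: 0% = cytokine-treated negative control wells and 100% = positive control rescue; higher means more ATP so stronger rescue from cytokine killing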
# T cruzi repl: T. cruzi replication inhibition; 300,000 tested, 1.4% active; inhibition, % (concentration not given with the values); T. cruzi beta-gal in NIH3T3, luminescence, 90 h;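 active means mean inhibition across valid replicates above about 55%, limit read from the data; inconclusive means mean below that limit but half or more replicates reach it; inactive means mean below it, under half of replicates reach it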;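 further: signal also drops with host cell toxicity which is not excluded here; 0% = plate median of DMSO wells and 100% = zero luminescence signal; higher percent means less beta-gal luminescence so fewer parasites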
#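 System: Mouse NIH/3T3 fibroblasts infected with β-gal-expressing T. cruzi Tulahuen C4 | Quantity: NIH/3T3 cells, 5,000 per well | Reagent: 5000 reporter trypomastigotes per well | Dosing: Compound pinned at 50 nL/well, DMSO | Schedule: 3 h host attachment, then at least 90 h co-culture | Detection: GalScreen luminescence, 60 min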
# HIF act: HIF pathway transcriptional activation | activation, % at 7.5 µM (by protocol) | U2OS HRE-luciferase reporter, luminescence; normalized: DMSO 0%, desferrioxamine 100% | AID 1910 | 300,000 tested, 0.32% active;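 active means mean activation of at least 10% of the iron chelator positive control signal, with at least half of replicates also reaching 10%; inconclusive means mean and replicate majority disagree about reaching 10%; inactive means mean and most replicates under 10%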
# * hit, by the source's call; u = inconclusive; x = no result shown; ! = not confirmed by another sample. Shown are actives, neighbours in structure and some others; about 2.3% of the full set was active somewhere.
SMILES,A1 inh,KLF5 inh,Beta cell apopt,T cruzi repl,HIF act
CSc1ccccc1OCc1cc(C(=O)N2CCC(Oc3cccnc3)CC2)no1,0,-63,x,4,2
COC(=O)C1=CN(c2ccc(OC)cc2)C=C(C(=O)OC)C1c1ccc([N+](=O)[O-])cc1,1,1,15,60*,0
O=C(CCc1ccccc1)c1ccc2c(c1)OCCCO2,0,-141,-7,-7,2
O=C(COC(=O)/C=C/c1ccc(Cl)cc1)Nc1ccc2[nH]c(=O)[nH]c2c1,0,x,-7,-4,1
CC(=O)c1ccc(NC(=O)/C(=C\c2ccc(F)cc2)NC(=O)c2ccco2)cc1,1,-5,-2,13,0
COc1ccc(-c2nnc3n2N=C(C)CS3)cc1,0,-19,3,-3,0
CCCCCN=Cc1c(C)[nH]n(-c2nc3ccccc3s2)c1=O,1,-39,90*,8,-5
CCN(Cc1ccccc1)S(=O)(=O)c1ccc(S(=O)(=O)N(Cc2ccccn2)Cc2ccco2)cc1,0,-13,5,21,0
O=C(N/N=C/c1c(O)ccc2ccccc12)c1cccc(C(F)(F)F)c1,1,18,x,57*,14*
CN(c1ccccc1)S(=O)(=O)c1ccc(Cl)c(C(=O)Nc2ccc(-c3nc4ccccc4[nH]3)cc2)c1,0,-49,5,57*,-1
Cn1nc([N+](=O)[O-])nc1Oc1ccccc1F,0,-29,-1,74*,-1
C/C(Cn1cnc([N+](=O)[O-])n1)=N\NC(=O)c1ccc(O)cc1O,-1,-6,x,55*,0
COc1cccc(CN(C(=O)/C=C/c2ccco2)C2CCS(=O)(=O)C2)c1 (stereo unspecified),-2,-10,-3,-6,0
Cc1ccc(C)c(NC(=S)NC(NC(=O)Cc2cccc3ccccc23)C(Cl)(Cl)Cl)c1 (stereo unspecified),12*,-12,76*,38,-3
CCOc1ccccc1C1CC(=O)Nc2cc3c(cc21)OCCO3 (stereo unspecified),0,60,19,21,0
Cc1ccnc(Nc2nc(-c3ccc(O)cc3O)cs2)c1,0,-120,8,14,3
Cc1ccc2nc3c(cc(S(=O)(=O)c4ccccc4)c(=N)n3Cc3ccco3)c(=O)n2c1,0,-53,-6,63*,1
COc1ccc(N(CC(=O)NCc2ccc(F)cc2)C(=O)Cn2nnc(-c3ccc(C)o3)n2)cc1OC,0,11,0,3,0
Cc1ccccc1CSCC(=O)NC(=O)NCc1ccco1,-1,1,x,2,0
O=c1c2ccccc2nc(N/N=C/c2c(O)ccc3ccccc23)n1O,-3,-40,98*,-10,15*
CCOc1cc(N2CCOCC2)c(OCC)cc1NC(=O)CN1C(=O)NC(Cc2ccccc2)C1=O (stereo unspecified),u,-12,-2,1,0
CCOC(=O)c1c(NC(=O)CSc2ncccn2)sc2c1CCN(Cc1ccccc1)C2,x,18,x,56*,0
Cc1cccc(N2CCN(C(=O)c3ccc(S(=O)(=O)N(C)c4ccccc4)cc3)CC2)c1C,1,x,-4,x,x
Cc1nn(CCCC(=O)NC(C)c2ccccc2)c(=O)c2nn(-c3ccccc3)c(C)c12 (stereo unspecified),0,-3,-2,8,0
CC[C@@H](C)[C@@H](C(=O)N1CCN(C(=O)OC(C)(C)C)CC1)n1cc(CCCN=C(NC(=O)OC(C)(C)C)NC(=O)OC(C)(C)C)nn1,-1,-15,-6,3,1
SMILES,A1 inh,KLF5 inh,Beta cell apopt,T cruzi repl,HIF act
COc1ccc(NC(=O)c2cc(-c3ccccc3)nc3c2cnn3C(C)C)c(OC)c1,0,x,9,x,x
CCCCCCCCCS(=O)(=O)N/N=C/c1cccc([N+](=O)[O-])c1,-1,-23,-11,-21,71*
CC(=O)C1=C(C)Nc2ncnn2C1c1ccccc1F (stereo unspecified),1,-14,0,-7,1
CN1CCN(C(=O)c2cc([N+](=O)[O-])cc([N+](=O)[O-])c2)CC1,0,-1,0,15,-10
O=C(Nc1nc(-c2ccco2)c(-c2ccco2)s1)c1cnccn1,0,x,-1,70*,-22
Oc1ccc(Nc2nc3ccccc3nc2Nc2ccc(O)cc2)cc1,2,55,x,71*,-8
CCN(CC)c1ccc2c(Cl)c(Br)c(=O)oc2c1,1,-25,-1,59*,14*
O=C(Nc1nc(-c2ccccc2)cs1)C1CCCCN1S(=O)(=O)c1ccccc1 (stereo unspecified),0,-13,7,6,0
Cc1ccc2nc(N(CCCN(C)C)C(=O)c3ccc(Br)s3)sc2c1,0,-11,-3,62*,-2
COc1cccc(/C=N/NC(=O)N/N=C/c2cccc(OC)c2O)c1O,0,-54,7,4,3
CCN1C(=O)C(CC(=O)Nc2ccc(Br)cc2)N(CCCc2ccccc2)C1=S (stereo unspecified),0,2,27,56*,0
N#C/C(=C/c1cn(-c2ccccc2)nc1-c1cccc(OCc2ccccc2)c1)C(=O)NCCCn1ccnc1,0,-21,4,60*,0
CC(C)C[C@H]1CN=C(Nc2ccccc2)N1CCc1cccc(F)c1,-2,x,-5,x,x
C=CCN(CC=C)C(=S)NC(=O)c1ccc(-c2ccccc2)cc1,1,-6,11,55*,-1
CC1CCC(C(C)C)C(OC(=O)Cn2c(-c3ccc(Br)cc3)[n+](C)c3ccccc32)C1 (stereo unspecified),0,-3,106*,63*!,0
O=C(CCN1C(=O)c2ccccc2S1(=O)=O)Nc1cccc(F)c1,2,x,-4,-7,0
CC(C(=O)Nc1ccccc1-c1ccccc1)N(C)Cc1nc2ccccc2c(=O)[nH]1 (stereo unspecified),0,-38,x,0,57*
CCN(CC)C(=O)Cn1cc(S(=O)(=O)CC(=O)Nc2ccc(C(N)=O)cc2)c2ccccc21,0,-8,2,-3,0
COc1cc(C(=O)NC(=S)Nc2ccc(Cl)cn2)cc(OC)c1OC,-1,-10,2,4,1
Cc1ccc(CSC(Nc2ccc(F)cc2)=C(C#N)C#N)cc1,-1,0,117*,-27,0
CC(=O)C(C(C)=O)c1c(Cl)c(O)c(O)c2c(C(=O)c3ccccc3)coc12,-1,-3,128*,-11,4
CC(NC(=O)C1CCC(C(=O)NC(C)c2ccccc2)CC1)c1ccccc1 (stereo unspecified),-1,-24,238*,-7,-2
O=C(CSc1nc(-c2ccccc2Cl)ns1)c1ccc(Cl)cc1,0,-19,-2,26,0
CN1CC[C@@]2([C@@]34CCN(C)C3Nc3ccccc34)c3ccccc3NC12 (stereo partly specified),0,x,-1,-14,0
CC(C)NC(=O)N(C)C[C@H]1Oc2ccc(NC(=O)NC3CCCCC3)cc2C(=O)N([C@H](C)CO)C[C@@H]1C,0,x,-4,x,x
CC(C)[C@H](NC(=O)c1ccccc1)C(=O)NC1=NCCS1,0,x,-3,x,x
Brc1cccc(Nc2nc(-c3cccnc3)cs2)c1,1,-27,x,39,6
Cc1ccc2nc(-c3ccncc3)c(Nc3ccccc3)n2c1,0,-28,-9,43,0
